Experiment [1] deals with Histone deacetylase 1 (Homo sapiens) (UniProt Q13547). Kind of experiment: Inhibition of human recombinant GST-tagged HDAC1 expressed in Sf9 cells using Fluor de Lys as substrate at 5 uM after 0.5 hrs by fluorimetry. A digest of the protocol:
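GST-HDAC1 was expressed in Sf9 cells via baculovirus and purified on glutathione beads. Enzyme was incubated with Fluor de Lys acetyl-lysine substrate ±5 µM compound for 0.5 h at 37 °C, followed by developer for 30 min. Fluorescence was read at ex 360/em 460 nm and reported as percent of control activity.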

Experiment [2] relates to U-937. The experiment in a line: Cell cycle arrest in human U937 cells assessed as accumulation at G1 phase at 5 uM after 30 hrs by propidium iodide staining based flow cytometry. The experiment is classed as functional. A digest of the protocol:
(§1)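 U937 cells in RPMI with 10% FBS and antibiotics, kept at 200,000 cells/mL, exposed to compound at 5 µM (in DMSO). DNA content was read by flow cytometry and phases modelled with ModFit. Values are means of independent duplicates.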

Experiment [3] concerns U-937. The experiment in a line: Induction of apoptosis in human U937 cells assessed as caspase 3 activation at 5 uM after 30 hrs by FACS analysis. The experiment is classed as functional. A digest of the protocol: (§2)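 Caspase 3 activity was read in living U937 cells after 5 µM exposure. About 1×10^6 cells were washed twice in cold PBS and loaded 1 h on ice with cell-permeable fluorescent substrate FAM-DEVD-FMK. After washing, cells were analysed by FACS. Runs were in duplicate; values are mean ± SD.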
In general terms: In flow cytometry, cells or beads pass a laser one at a time.

Experiment [4] concerns the target Histone deacetylase (Homo sapiens) (UniProt Q13547+O15379+Q9UBN7+Q92769+Q9UQL6+Q8WUI4+Q9BY41+Q96DB2+P56524+Q9UKV0+Q969S8). The experiment in a line: Inhibition of HDAC1 in human U937 cells assessed a increase in histone H3 acetylation in human U937 cells at 5 uM after 24 hrs by Western blot analysis. The experiment is classed as cell-based. The note with it: U-937. A digest of the protocol:
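U937 cells were treated 24 h at 5 µM, then lysed in Triton extraction buffer. Histones were acid-extracted with 0.2 M HCl overnight at 4 °C and protein was quantified by Bradford. 10 µg of histone extract was run on 15% polyacrylamide gels and immunoblotted with pan-acetyl-histone H3 antibody.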
On the technique in general: Immunoblotting shows a protein as a band on a membrane.

Experiment [5] deals with T1, NAD-dependent protein deacetylase sirtuin-1 (Homo sapiens) (UniProt Q96EB6).
T1 sequence (whole entry): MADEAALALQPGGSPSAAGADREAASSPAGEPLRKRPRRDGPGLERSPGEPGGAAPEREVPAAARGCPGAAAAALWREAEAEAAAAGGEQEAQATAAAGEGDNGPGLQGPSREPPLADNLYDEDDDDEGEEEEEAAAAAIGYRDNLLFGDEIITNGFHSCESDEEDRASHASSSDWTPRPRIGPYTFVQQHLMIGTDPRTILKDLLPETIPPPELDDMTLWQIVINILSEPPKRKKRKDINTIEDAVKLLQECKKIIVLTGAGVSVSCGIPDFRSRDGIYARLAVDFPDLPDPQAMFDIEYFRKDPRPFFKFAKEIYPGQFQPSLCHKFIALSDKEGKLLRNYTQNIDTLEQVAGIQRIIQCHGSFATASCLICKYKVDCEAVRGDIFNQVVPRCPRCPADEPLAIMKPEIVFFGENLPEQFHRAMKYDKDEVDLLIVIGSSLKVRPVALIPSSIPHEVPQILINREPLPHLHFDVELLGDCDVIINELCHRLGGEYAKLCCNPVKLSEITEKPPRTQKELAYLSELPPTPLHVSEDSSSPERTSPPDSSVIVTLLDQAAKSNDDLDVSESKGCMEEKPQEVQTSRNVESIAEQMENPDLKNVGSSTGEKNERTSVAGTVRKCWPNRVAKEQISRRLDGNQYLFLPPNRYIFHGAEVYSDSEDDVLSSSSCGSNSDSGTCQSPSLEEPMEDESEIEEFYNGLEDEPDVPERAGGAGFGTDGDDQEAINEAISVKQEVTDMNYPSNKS
The experiment in a line: Inhibition of recombinant human SIRT1 lysine deacetylase activity at 50 uM after 60 mins by fluorimetry relative to control. The method in brief: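 Human SIRT1 expressed in E. coli BL21 and affinity-purified (1 µg) was reacted with acetylated p53 peptide (aa 379–382), 1 mM DTT and 200 µM NAD⁺, with compound at 50 µM, 60 min at 37 °C. Fluorescence was read at ex 360/em 450 nm. Results are mean and SD of four independent experiments as percent of untreated control.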

For experiment [6], the target named is CREB-binding protein/Histone acetyltransferase p300 (Homo sapiens) (UniProt Q09472+Q92793). Kind of experiment: Inhibition of recombinant human p300/CBP using [3H]-acetyl CoA at 50 uM after 2 hrs by scintillation counting relative to control. It is filed as protein assay. The method in brief:
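CBP fragment (aa 1098–1877) expressed in E. coli BL21 and affinity-purified (1 µg) was incubated in HAT buffer with histone H4 peptide (aa 2–24, 10 µg) and 20 µM acetyl CoA carrying 0.5 µCi/mL [³H]-acetyl CoA, compound at 50 µM, for 2 h at 37 °C. Samples were spotted on P81 paper in triplicate, washed in TCA and acetone, and counted. Output is percent of untreated control.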

Experiment [7] relates to U-937. The experiment in a line: Induction of apoptosis in human U937 cells assessed as caspase 3 activation at 5 uM after 40 hrs by FACS analysis. The experiment is classed as functional, cell-based. The method in brief: as §2
Experiment [8] is described as follows: Inhibition of HDAC in cell-free system.
Experiment [9] can be described thus: Inhibition of DNMT in cell-free system.
Experiment [10] concerns U-937. Kind of experiment: Induction of human U937 cell differentiation into granulocytes assessed as expression of CD11c marker on cell membrane at 5 uM after 30 to 40 hrs by PI staining based FACS analysis. The experiment is classed as functional. The method in brief: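 After 5 µM treatment, U937 cells were stained with PE-conjugated anti-CD11c; controls got PE mouse IgG1, 30 min at 4 °C in the dark. Cells were washed and taken up in PBS with propidium iodide (0.25 µg/mL), then read by FACS. Result is percent CD11c-positive/PI-negative cells, mean of independent quadruplicates.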

The subject of experiment [11] is U-937. The experiment in a line: Cell cycle arrest in human U937 cells assessed as accumulation at G1 phase at 5 uM by propidium iodide staining based flow cytometry. The note with it: TDE = time-dependent effect. It is filed as functional. The method in brief:
as §1

In experiment [12] the test system is U-937. The experiment in a line: Cell cycle arrest in human U937 cells assessed as accumulation at G2/M phase at 5 uM after 30 hrs by propidium iodide staining based flow cytometry. It is filed as functional. The method in brief:
as §1

Experiment [13] concerns U-937. The experiment in a line: Cell cycle arrest in human U937 cells assessed as accumulation at G1 phase at 5 uM after 48 hrs by propidium iodide staining based flow cytometry. The experiment is classed as functional. A digest of the protocol:
as §1

The test system of experiment [14] is U-937. Kind of experiment: Cell cycle arrest in human U937 cells assessed as accumulation at S phase at 5 uM after 48 hrs by propidium iodide staining based flow cytometry. It is filed as functional. A digest of the protocol: as §1
Experiment [15] deals with U-937. The experiment in a line: Cell cycle arrest in human U937 cells assessed as accumulation at G2/M phase at 5 uM after 48 hrs by propidium iodide staining based flow cytometry. The experiment is classed as functional. A digest of the protocol: as §1

The text below walks through data of ChEMBL document CHEMBL1817548, “Epigenetic profiling of the antitumor natural product psammaplin A and its analogues” (Bioorg Med Chem, 2011).

Usually IC50 stands for the concentration that gives 50% inhibition.

Active and inactive are the calls of the source. The rule behind the calls is not given here.

Chain of Histone deacetylase 1 (Homo sapiens) (Q13547 whole entry): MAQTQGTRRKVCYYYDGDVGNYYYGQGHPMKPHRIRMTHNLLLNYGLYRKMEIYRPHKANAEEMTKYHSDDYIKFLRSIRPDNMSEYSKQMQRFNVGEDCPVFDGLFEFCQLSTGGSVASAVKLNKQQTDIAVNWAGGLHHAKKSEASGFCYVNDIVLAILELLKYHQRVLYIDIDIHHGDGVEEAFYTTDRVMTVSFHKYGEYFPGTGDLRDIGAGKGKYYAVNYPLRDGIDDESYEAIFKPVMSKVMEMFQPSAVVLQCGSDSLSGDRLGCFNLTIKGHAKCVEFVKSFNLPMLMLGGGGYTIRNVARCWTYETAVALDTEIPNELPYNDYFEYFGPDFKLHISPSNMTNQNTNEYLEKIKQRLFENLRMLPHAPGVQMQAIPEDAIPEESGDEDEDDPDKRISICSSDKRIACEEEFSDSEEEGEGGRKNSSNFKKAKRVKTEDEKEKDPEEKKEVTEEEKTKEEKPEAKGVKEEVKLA

Regarding `O=C(NCCSSCCNC(=O)/C(Cc1ccc(O)c(F)c1)=N/O)/C(Cc1ccc(O)c(F)c1)=N/O`, the inhibition result in experiment [1] and in [5] was “Active” throughout. Moreover, the Activity in [2] was 80%. Moreover, the “caspase 3 activation” value in [3] amounted to 30%. In addition, the outcome in experiment [4] was Active. Besides, in experiment [6], the inhibition result was “inactive”.
Take `O=C(NCCSSCCNC(=O)/C(Cc1ccc(O)c(I)c1)=N/O)/C(Cc1ccc(O)c(I)c1)=N/O`: the inhibition result in experiment [1] and in experiment [5] was “Active” in each case. The Activity in experiment [2] came to 80%. Moreover, the “caspase 3 activation” value in experiment [3] amounted to 30%. The outcome in experiment [4] was Active. For the same compound, in experiment [6], the inhibition entry is “inactive”.
As for `O=C(NCCSSCCNC(=O)/C(Cc1cccc(O)c1)=N/O)/C(Cc1cccc(O)c1)=N/O`, the inhibition entry in [1] and in experiment [5] was “Active” each time. The Activity in [2] worked out at 80%. Further, the “caspase 3 activation” value in [3] is reported as 30%. Also, the outcome in experiment [4] was Active. In [6], the inhibition result was “inactive”.
As for `O=C(NCCCCCCNC(=O)/C(Cc1ccc(O)c(Br)c1)=N/O)/C(Cc1ccc(O)c(Br)c1)=N/O`, the inhibition entry in experiment [1] is “inactive”.
As to `O=C(CCc1ccc(O)c(Br)c1)NCCSSCCNC(=O)CCc1ccc(O)c(Br)c1`, the inhibition result in experiment [1] and in experiment [6] was “inactive” in each case. Besides, the Activity in experiment [2] is given as 80%. In experiment [7], the result was inactive. Also, the inhibition entry in experiment [5] is “Active”.
Take `O=C(NCCSSCCNC(=O)/C(Cc1ccc(O)c(Br)c1)=N/O)/C(Cc1ccc(O)c(Br)c1)=N/O` [PSAMMAPLIN A]: the IC50 worked out at 0.0042 µM in [8] and 0.0186 µM in experiment [9]. Also, the inhibition entry in experiment [1] and in experiment [5] was “Active” each time. Also, the Activity is 60% in experiment [2] and “tde” in experiment [11]. The result in experiment [3] and in [10] was Active. The inhibition entry in [6] was “inactive”.
Regarding `O=C(NCCSSCCNC(=O)/C(Cc1ccc(O)cc1)=N/O)/C(Cc1ccc(O)cc1)=N/O`, the inhibition entry in experiment [1] and in experiment [5] was “Active” each time. Moreover, the Activity in experiment [2] came out at 80%. For the same compound, the “caspase 3 activation” value in [3] was found to be 30%. Moreover, in experiment [4], the result was Active. For the same compound, in experiment [6], the inhibition entry was “inactive”.
On to `O=C(NCCCCCSSCCCCCNC(=O)/C(Cc1ccc(O)c(Br)c1)=N/O)/C(Cc1ccc(O)c(Br)c1)=N/O`, for which the inhibition result in [1] was “inactive”.
Turning to `O=C(NCCCCCCSSCCCCCCNC(=O)/C(Cc1ccc(O)c(Br)c1)=N/O)/C(Cc1ccc(O)c(Br)c1)=N/O`, the inhibition result in [1] is “inactive”.
Regarding `C=CC/C=C\C/C=C\CCCCCCCc1cccc(O)c1C(=O)O`, the inhibition result in experiment [6] is “Active”.
In the case of `O=C(NCCSSCCNC(=O)/C(Cc1cc(Br)c(O)c(Br)c1)=N/O)/C(Cc1cc(Br)c(O)c(Br)c1)=N/O`, the inhibition entry in [1] and in experiment [6] was “inactive” throughout. Also, the Activity in [2] amounted to 80%. The outcome in [7] was inactive. Also, the result in experiment [4] was Active. Besides, the inhibition entry in [5] is “Active”.
Consider `O=C(NCCCCSSCCCCNC(=O)/C(Cc1ccc(O)c(Br)c1)=N/O)/C(Cc1ccc(O)c(Br)c1)=N/O`, for which the inhibition entry in experiment [1] was “inactive”.
In the case of `O=C1C=CC2(C=C1Br)CC(C(=O)NCCSSCCNC(=O)C1=NOC3(C=CC(=O)C(Br)=C3)C1)=NO2` (stereo not given), in experiment [1], the inhibition entry is “inactive”. For the same compound, the result in [12] and in experiment [3] was Active. Also, the outcome in experiment [13], in experiment [14] and in [15] was inactive.
Take `O=C(NCCCSSCCCNC(=O)/C(Cc1ccc(O)c(Br)c1)=N/O)/C(Cc1ccc(O)c(Br)c1)=N/O`: in [1], the inhibition entry was “inactive”.
For `O=C(NCCSSCCNC(=O)/C(Cc1ccc(O)c(Cl)c1)=N/O)/C(Cc1ccc(O)c(Cl)c1)=N/O`, the inhibition entry in [1] and in experiment [5] was “Active” in each case. The Activity in [2] turned out to be 80%. Further, the “caspase 3 activation” value in experiment [3] stood at 30%. Also, the outcome in [4] was Active. In addition, in [6], the inhibition entry is “inactive”.
With `CSCCNC(=O)/C(Cc1ccc(O)c(Br)c1)=N/O`, the inhibition result in [1] was “inactive”. For the same compound, the outcome in [10] was Active.
In the case of `O=C(NCCO)/C(Cc1ccc(O)c(Br)c1)=N/O`, the inhibition entry in experiment [1] is “inactive”.
For `COCCNC(=O)/C(Cc1ccc(O)c(Br)c1)=N/O`, the inhibition result in experiment [1] was “inactive”.
Take `O=C(NCCSSCCNC(=O)/C(Cc1ccccc1)=N/O)/C(Cc1ccccc1)=N/O`: the inhibition entry in experiment [1] and in [5] was “Active” each time. For the same compound, the Activity in experiment [2] amounted to 80%. Moreover, the “caspase 3 activation” value in experiment [3] was 30%. The outcome in [4] was Active. Besides, the inhibition entry in experiment [6] is “inactive”.
Consider `Cc1ccc(C(=O)Nc2ccc(S(=O)(=O)O)c3cc(S(=O)(=O)O)cc(S(=O)(=O)O)c23)cc1NC(=O)c1cccc(NC(=O)Nc2cccc(C(=O)Nc3cc(C(=O)Nc4ccc(S(=O)(=O)O)c5cc(S(=O)(=O)O)cc(S(=O)(=O)O)c45)ccc3C)c2)c1`, for which the inhibition entry in experiment [5] is “Active”.
In the case of `O=C(CCCCCCC(=O)Nc1ccccc1)NO`, in experiment [2], the result was Active.
Same read-out and setting: the same measure for `Nc1ccccc1NC(=O)c1ccc(CNC(=O)OCc2cccnc2)cc1`: “Active”.
